Active and inactive are the calls of the source. The calls are words filed in the database; no cut-off is given here.
The compounds below were run on Mycobacterium tuberculosis (assay: Antitubercular activity against Mycobacterium tuberculosis H37Rv ATCC 27294 by microplate alamar blue assay).
Assay type: functional, organism-based
Procedure, shortened: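 Broth microdilution in BACTEC 12B medium, with Alamar Blue read-out.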

Point of comparison: COc1cc(/C=C/C(=O)c2c(C)[n+]([O-])c3ccccc3[n+]2[O-])cc(OC)c1OC, IC50 6.88 µM. Against it:
- CC(=O)c1c(C)[n+]([O-])c2ccccc2[n+]1[O-] [MEQUINDOX] — within 1.5-fold, 6.83 µM
- Cc1ccc(/C=C/C(=O)c2c(C)[n+]([O-])c3ccccc3[n+]2[O-])cc1 — within 1.5-fold, 5.58 µM
- Cc1c(C(=O)/C=C/c2ccccc2)[n+]([O-])c2ccccc2[n+]1[O-] — 1.8-fold lower, 3.88 µM
- COc1ccc(/C=C/C(=O)c2c(C)[n+]([O-])c3ccccc3[n+]2[O-])cc1OC — within 1.5-fold, 9.15 µM
- COc1ccc(/C=C/C(=O)c2c(C)[n+]([O-])c3ccccc3[n+]2[O-])cc1 — 3.4-fold higher, 23.1 µM
- Cc1c(C(=O)/C=C/c2ccc(F)cc2)[n+]([O-])c2ccccc2[n+]1[O-] — within 1.5-fold, 5.83 µM
- Cc1c(C(=O)/C=C/c2cccc([N+](=O)[O-])c2)[n+]([O-])c2ccccc2[n+]1[O-] — 3.2-fold lower, 2.18 µM
- Cc1c(C(=O)/C=C/c2ccc3c(c2)OCO3)[n+]([O-])c2ccccc2[n+]1[O-] — 2.9-fold higher, 19.7 µM
- Cc1c(C(=O)/C=C/c2ccc(Cl)c(Cl)c2)[n+]([O-])c2ccccc2[n+]1[O-] — 6.7-fold lower, 1.03 µM
- Cc1c(C(=O)/C=C/c2ccc([N+](=O)[O-])cc2)[n+]([O-])c2ccccc2[n+]1[O-] — higher, > 250 µM
- Cc1c(C(=O)/C=C/c2ccc(Br)cc2)[n+]([O-])c2ccccc2[n+]1[O-] — 1.9-fold lower, 3.71 µM
- Cc1c(C(=O)/C=C/c2ccc(Cl)cc2)[n+]([O-])c2ccccc2[n+]1[O-] — 2.6-fold lower, 2.64 µM

Point of comparison: Cc1ccc(/C=C/C(=O)c2c(C)[n+]([O-])c3ccccc3[n+]2[O-])cc1, IC90 9.44 µM. Against it:
- CC(=O)c1c(C)[n+]([O-])c2ccccc2[n+]1[O-] [MEQUINDOX] — within 1.5-fold, 7.89 µM
- Cc1c(C(=O)/C=C/c2ccccc2)[n+]([O-])c2ccccc2[n+]1[O-] — 1.5-fold lower, 6.12 µM
- COc1ccc(/C=C/C(=O)c2c(C)[n+]([O-])c3ccccc3[n+]2[O-])cc1OC — 1.8-fold higher, 17.2 µM
- COc1ccc(/C=C/C(=O)c2c(C)[n+]([O-])c3ccccc3[n+]2[O-])cc1 — 4.3-fold higher, 40.2 µM
- COc1cc(/C=C/C(=O)c2c(C)[n+]([O-])c3ccccc3[n+]2[O-])cc(OC)c1OC — within 1.5-fold, 11.9 µM
- Cc1c(C(=O)/C=C/c2ccc(F)cc2)[n+]([O-])c2ccccc2[n+]1[O-] — within 1.5-fold, 10.7 µM
- Cc1c(C(=O)/C=C/c2cccc([N+](=O)[O-])c2)[n+]([O-])c2ccccc2[n+]1[O-] — 3.9-fold lower, 2.39 µM
- Cc1c(C(=O)/C=C/c2ccc3c(c2)OCO3)[n+]([O-])c2ccccc2[n+]1[O-] — 3.8-fold higher, 35.8 µM
- Cc1c(C(=O)/C=C/c2ccc(Cl)c(Cl)c2)[n+]([O-])c2ccccc2[n+]1[O-] — 6.2-fold lower, 1.53 µM
- Cc1c(C(=O)/C=C/c2ccc([N+](=O)[O-])cc2)[n+]([O-])c2ccccc2[n+]1[O-] — higher, > 250 µM
- Cc1c(C(=O)/C=C/c2ccc(Br)cc2)[n+]([O-])c2ccccc2[n+]1[O-] — higher, > 250 µM
- Cc1c(C(=O)/C=C/c2ccc(Cl)cc2)[n+]([O-])c2ccccc2[n+]1[O-] — 2.3-fold lower, 4.12 µM

Organism: Rattus norvegicus
Experiment: Induction of rat liver mitochondria respiration assessed as consumption of oxygen by polarography
Assay type: functional
Procedure, shortened: (§1)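 Liver mitochondria isolated from a rat anesthetized with isoflurane and decapitated. Oxygen consumption measured polarographically. Compounds tested at 1, 5 and 10 μM, added in 4 μL DMSO. A DMSO-only (4 μL) solvent control was run alongside.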

With Cc1c(C(=O)/C=C/c2ccc(Cl)c(Cl)c2)[n+]([O-])c2ccccc2[n+]1[O-] the Activity was “Dose-dependent effect”.

Organism: Rattus norvegicus
Experiment: Induction of rat liver mitochondria respiration assessed as consumption of oxygen at 1 to 10 uM by polarography
Assay type: functional
Procedure, shortened: as §1

With CC(=O)c1c(C)[n+]([O-])c2ccccc2[n+]1[O-] [MEQUINDOX] the Activity was “inactive”.
